In test [1] the target is T1, Serine protease 1 (Bos taurus) (UniProt P00760).
T1 sequence (whole entry): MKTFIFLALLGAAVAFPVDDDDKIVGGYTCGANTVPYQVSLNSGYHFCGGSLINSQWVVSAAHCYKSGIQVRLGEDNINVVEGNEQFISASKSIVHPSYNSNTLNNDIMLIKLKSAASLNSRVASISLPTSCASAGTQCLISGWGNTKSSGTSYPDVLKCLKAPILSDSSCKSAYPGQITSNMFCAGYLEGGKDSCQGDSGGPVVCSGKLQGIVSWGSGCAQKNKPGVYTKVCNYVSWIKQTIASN
Briefly: Inhibition of bovine trypsin. A digest of the protocol: (§1)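 Irreversible inhibition assayed by incubation at 25 °C in 0.1 M Hepes, 0.01 M CaCl2, pH 7.5 (2% DMSO), inhibitor 1.0–450 μM. Timed aliquots were read for residual activity on Cbz-Arg-SBzl with DTNB at 410 nm. Pseudo-first-order k_obs came from ln vt/vo vs time, using 5–10 points over 2–3 half-lives, three k_obs per inhibitor. DMSO-only controls were run. For no-inhibition lines, none was seen after 25 min.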

Test [2] deals with T2, Tryptase (Homo sapiens) (UniProt Q9BZJ3+Q15661+Q9NRR2). As to the kind of experiment: Inhibition of mast cell tryptase. Format: protein assay. The gist of the method:
(§2)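 Human lung mast cell tryptase, high-molecular-weight form, heparin-free, active sites titrated with MUGB. Incubated with inhibitor at 25 °C in 0.1 M Hepes, 10% glycerol, 10 mM heparin, pH 7.5 (7.1% DMSO). […] DMSO controls were run.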

Test [3] deals with T3, Granzyme K (Rattus norvegicus) (UniProt P49864).
T3 sequence (whole entry): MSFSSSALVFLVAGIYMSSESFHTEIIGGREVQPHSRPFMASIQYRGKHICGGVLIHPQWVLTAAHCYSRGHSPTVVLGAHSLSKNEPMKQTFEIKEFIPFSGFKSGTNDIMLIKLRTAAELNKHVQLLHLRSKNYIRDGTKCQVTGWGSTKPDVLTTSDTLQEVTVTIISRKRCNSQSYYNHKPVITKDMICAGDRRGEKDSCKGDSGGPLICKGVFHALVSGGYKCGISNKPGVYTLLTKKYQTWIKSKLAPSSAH
As to the kind of experiment: Compound was evaluated to inhibit rat granzyme K; No inhibition. The gist of the method:
(§3)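 Native rat granzyme K, purified by size-exclusion in 1 M NaCl then MonoS cation exchange. Incubated with inhibitor (1.0–450 μM) at 25 °C in 0.1 M Hepes, 0.01 M CaCl2, pH 7.5 (7.1% DMSO). Timed aliquots were read for residual activity on Cbz-Arg-SBzl with DTNB at 405 nm. k_obs came from ln vt/vo vs time, one or two per inhibitor. For no-inhibition lines, none was seen after 25 min.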

Test [4] deals with T4, Granzyme A (Homo sapiens) (UniProt P12544).
T4 sequence (whole entry): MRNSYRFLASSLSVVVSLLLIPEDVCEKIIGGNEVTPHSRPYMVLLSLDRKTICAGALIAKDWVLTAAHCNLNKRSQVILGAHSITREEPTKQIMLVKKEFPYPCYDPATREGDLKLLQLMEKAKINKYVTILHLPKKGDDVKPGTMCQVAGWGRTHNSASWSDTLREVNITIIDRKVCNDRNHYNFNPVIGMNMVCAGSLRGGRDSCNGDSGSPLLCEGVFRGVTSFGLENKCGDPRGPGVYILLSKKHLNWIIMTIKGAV
As to the kind of experiment: Inhibition of human granzyme A. The gist of the method:
(§4)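 Recombinant human and rat granzyme A, incubated with inhibitor (1.0–450 μM) at 25 °C in 0.1 M Hepes, 0.01 M CaCl2, pH 7.5 (7.6% DMSO). Timed aliquots were read for residual activity on Cbz-Arg-SBzl with DTNB at 405 nm. k_obs came from ln vt/vo vs time over 5–10 points and 2–3 half-lives, two k_obs per inhibitor. DMSO controls were run.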

Test [5] addresses T5, Granzyme A (Rattus norvegicus) (UniProt Q8CJF4).
T5 sequence (whole entry): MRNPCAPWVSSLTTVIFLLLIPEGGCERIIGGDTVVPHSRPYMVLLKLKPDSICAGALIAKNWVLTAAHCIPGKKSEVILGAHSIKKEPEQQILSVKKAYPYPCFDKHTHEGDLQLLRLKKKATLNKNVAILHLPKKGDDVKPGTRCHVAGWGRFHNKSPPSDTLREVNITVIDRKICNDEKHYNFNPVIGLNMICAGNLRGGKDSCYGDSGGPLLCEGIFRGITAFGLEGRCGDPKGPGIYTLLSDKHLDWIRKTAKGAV
Briefly: Inhibition of rat granzyme A. A digest of the protocol: as §4

In test [6] the target is T3, Granzyme K (Rattus norvegicus). As to the kind of experiment: Inhibition of rat granzyme K. A digest of the protocol:
as §3

In test [7] the target is T2, Tryptase (Homo sapiens). Briefly: Compound was evaluated to inhibit mast cell tryptase. It counts as protein assay. To be noted: concentration not given here. A digest of the protocol: as §2
Test [8] concerns the target T2, Tryptase (Homo sapiens). Briefly: Compound was evaluated to inhibit mast cell tryptase; No inhibition. It counts as protein assay. A digest of the protocol:
as §2

The target of test [9] is T1, Serine protease 1 (Bos taurus). Briefly: Compound was evaluated to inhibit bovine trypsin; No inhibition. A digest of the protocol:
as §1

The target of test [10] is T3, Granzyme K (Rattus norvegicus). As to the kind of experiment: Compound was evaluated to inhibit rat granzyme K;No inhibition. The gist of the method: as §3

The structures appear in SMILES notation. Activity calls are given as the source filed them. No cut-off for these calls is given here.

A word on the inhibition: it is the relative decrease from the control value, in per cent.

The compound `C[C@H](NC(=O)[C@@H](CCCCNC(=O)OC(C)(C)C)NC(=O)OCc1ccccc1)C(=O)NC(c1ccc(C(N)N)cc1)P(=O)(Oc1ccccc1)Oc1ccccc1` (some centres undefined) gave a K obs / 1 in [1] of 3100 M⁻¹ s⁻¹. The same compound came in with a kobs/[I] (second-order inhibition rate constant) on Tryptase (Homo sapiens) [2] of 8.5 M⁻¹ s⁻¹. Also, the “K obs / 1” value in [3] was “inactive”. The compound further returned a kobs/[I] (second-order inactivation rate constant) in [4] of 110 M⁻¹ s⁻¹.
In the case of `N=C(N)c1ccc(C(NC(=O)[C@H](Cc2ccccc2)NC(=O)OCc2ccccc2)P(=O)(Oc2ccccc2)Oc2ccccc2)cc1` (some centres undefined), the K obs / 1 was 17 M⁻¹ s⁻¹ in test [1] and 8 M⁻¹ s⁻¹ in test [5]. The kobs/[I] (second-order inactivation rate constant) was found to be 14 M⁻¹ s⁻¹ in test [4] and 13 M⁻¹ s⁻¹ in [6]. The compound further had an inhibition on Tryptase (Homo sapiens) [7] of 5%.
In turn, `C[C@H](NC(=O)[C@@H](CC(=O)OC(C)(C)C)NC(=O)OCc1ccccc1)C(=O)NC(c1ccc(C(=N)N)cc1)P(=O)(Oc1ccccc1)Oc1ccccc1` (some centres undefined) had a K obs / 1 in test [1] of 2000 M⁻¹ s⁻¹. Further, the kobs/[I] (second-order inhibition rate constant) on Tryptase (Homo sapiens) [2] came out at 3 M⁻¹ s⁻¹. Also, the “K obs / 1” value in test [3] is “inactive”. In addition, the kobs/[I] (second-order inactivation rate constant) in test [4] worked out at 280 M⁻¹ s⁻¹.
Consider `NC(N)c1ccc(C(NC(=O)c2cccc(Oc3ccccc3)c2)P(=O)(Oc2ccccc2)Oc2ccccc2)cc1` (centres undefined), for which the values for the K obs / 1 in test [1] and in test [5] were 50 M⁻¹ s⁻¹ and 470 M⁻¹ s⁻¹, respectively. Besides, on Tryptase (Homo sapiens) [8], the “K obs / 1” value is “inactive”. The kobs/[I] (second-order inactivation rate constant) in test [4] is 340 M⁻¹ s⁻¹; in test [6], 1 M⁻¹ s⁻¹.
For `NC(N)c1ccc(C(NC(=O)OCc2cccc3ccccc23)P(=O)(Oc2ccccc2)Oc2ccccc2)cc1` (centres undefined), the K obs / 1 in test [1] was 30 M⁻¹ s⁻¹; in test [5], 90 M⁻¹ s⁻¹. The “K obs / 1” value at Tryptase (Homo sapiens) [8] was “inactive”. Besides, the kobs/[I] (second-order inactivation rate constant) in [4] was 160 M⁻¹ s⁻¹; in test [6], 12 M⁻¹ s⁻¹.
Take `NCCCC(NC(=O)OCc1ccccc1)P(=O)(Oc1ccccc1)Oc1ccccc1` (centres undefined): the “K obs / 1” value (in test [3]; in test [9]; on Tryptase (Homo sapiens) [8]) was “inactive” throughout. The compound further came in with a kobs/[I] (second-order inactivation rate constant) in test [4] of 0.6 M⁻¹ s⁻¹.
On to `N=C(N)c1ccc(C(NC(=O)[C@@H]2CCCN2C(=O)c2cccc(Oc3ccccc3)c2)P(=O)(Oc2ccccc2)Oc2ccccc2)cc1` (some centres undefined), for which the K obs / 1 in test [1] came out at 4080 M⁻¹ s⁻¹. Moreover, the “K obs / 1” value in test [3] is “inactive”. In addition, the kobs/[I] (second-order inactivation rate constant) in [4] worked out at 330 M⁻¹ s⁻¹. The inhibition at Tryptase (Homo sapiens) [7] amounted to 7%.
As for `N=C(N)c1ccc(C(NC(=O)/C=C/c2cccnc2)P(=O)(Oc2ccccc2)Oc2ccccc2)cc1` (centres undefined), the “K obs / 1” value (in test [9]; on Tryptase (Homo sapiens) [8]) was “inactive” each time. The kobs/[I] (second-order inactivation rate constant) in test [4] is 5 M⁻¹ s⁻¹; in test [6], 3 M⁻¹ s⁻¹. The compound further displayed a K obs / 1 in [5] of 1 M⁻¹ s⁻¹.
As to `N=C(N)c1ccc(C(NC(=O)[C@H](CCCCN)NC(=O)OCc2ccccc2)P(=O)(Oc2ccccc2)Oc2ccccc2)cc1` (some centres undefined), the values for the K obs / 1 in test [1] and in [5] were 30 M⁻¹ s⁻¹ and 15 M⁻¹ s⁻¹, respectively. Also, the “K obs / 1” value at Tryptase (Homo sapiens) [8] is “inactive”. Moreover, the kobs/[I] (second-order inactivation rate constant) turned out to be 30 M⁻¹ s⁻¹ in [4] and 1 M⁻¹ s⁻¹ in test [6].
`CC(C)C[C@H](NC(=O)OCc1ccccc1)C(=O)NC(c1ccc(C(=N)N)cc1)P(=O)(Oc1ccccc1)Oc1ccccc1` (some centres undefined): the K obs / 1 in [1] came out at 50 M⁻¹ s⁻¹. The compound also yielded a kobs/[I] (second-order inhibition rate constant) on Tryptase (Homo sapiens) [2] of 0.3 M⁻¹ s⁻¹. The “K obs / 1” value in [10] was “inactive”. Also, in test [4], the kobs/[I] (second-order inactivation rate constant) is 6.3 M⁻¹ s⁻¹.
Consider `C[C@H](NC(=O)[C@@H](CCCCN)NC(=O)OCc1ccccc1)C(=O)NC(c1ccc(C(N)N)cc1)P(=O)(Oc1ccccc1)Oc1ccccc1` (some centres undefined), for which the K obs / 1 in test [1] was determined as 3140 M⁻¹ s⁻¹. Moreover, the kobs/[I] (second-order inhibition rate constant) on Tryptase (Homo sapiens) [2] is 2 M⁻¹ s⁻¹. Further, the “K obs / 1” value in [3] is “inactive”. For the same compound, the kobs/[I] (second-order inactivation rate constant) in test [4] came to 90 M⁻¹ s⁻¹.
As for `C[C@H](NC(=O)OCc1ccccc1)C(=O)NC(c1ccc(C(N)N)cc1)P(=O)(Oc1ccccc1)Oc1ccccc1` (some centres undefined), the K obs / 1 was determined as 1850 M⁻¹ s⁻¹ in test [1] and 1270 M⁻¹ s⁻¹ in [5]. Moreover, the kobs/[I] (second-order inhibition rate constant) at Tryptase (Homo sapiens) [2] came to 0.8 M⁻¹ s⁻¹. In addition, in test [3], the “K obs / 1” value is “inactive”. The compound further had a kobs/[I] (second-order inactivation rate constant) in test [4] of 1670 M⁻¹ s⁻¹.
In the same order, the values of `NC(N)c1ccc(C(NS(=O)(=O)c2cccc3ccccc23)P(=O)(Oc2ccccc2)Oc2ccccc2)cc1` (centres undefined) are 170 M⁻¹ s⁻¹, 30 M⁻¹ s⁻¹, 10 M⁻¹ s⁻¹, “inactive” and 330 M⁻¹ s⁻¹.

(Values after ChEMBL document CHEMBL1131259, “Synthesis and evaluation of diphenyl phosphonate esters as inhibitors of the trypsin-like granzymes A and K and mast cell tryptase” (J Med Chem, 1998).)
